Converted amounts (≈) assume the structure as drawn. The source made the active and inactive calls. The rule behind the calls is not given here.
Experiments:
Staphylococcus aureus [1] = assay: Antibacterial activity against Staphylococcus aureus ATCC 29213 after 20 to 22 hrs by CLSI broth macro-dilution method; format: functional
Pseudomonas aeruginosa = assay: Antibacterial activity against Pseudomonas aeruginosa ATCC 27853 after 20 to 22 hrs by CLSI broth macro-dilution method; format: functional
[2] = Hemolytic activity against rabbit erythrocytes after 60 mins by spectrophotometric analysis; format: ADME, cell-based, Oryctolagus cuniculus, Erythrocyte
Staphylococcus aureus [3] = assay: Antibacterial activity against methicillin-resistant Staphylococcus aureus clinical isolate DM21455 after 20 to 22 hrs by CLSI broth macro-dilution method; format: functional
[4] = Selectivity ratio of HC50 for rabbit erythrocyte to MIC99 for methicillin-resistant Staphylococcus aureus clinical isolate DM21455; format: functional
[5] = Partition coefficient, log P of the compound by HPLC analysis; format: physicochemical; settings: octanol/water
How it was run: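 Partition coefficient measured by HPLC following OECD guidelines for the testing of chemicals.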

Klebsiella pneumoniae = assay: Antibacterial activity against Klebsiella pneumoniae ATCC 10031 after 20 to 22 hrs by CLSI broth macro-dilution method; format: functional
[6] = Selectivity ratio of HC50 for rabbit erythrocyte to MIC99 for Staphylococcus aureus ATCC 29213; format: functional
[7] = Dissociation constant, pKa of the compound; format: physicochemical
Staphylococcus aureus [8] = assay: Antibacterial activity against methicillin-resistant Staphylococcus aureus DM09808R assessed as log reduction in CFU at 0.5 X MIC to 4 X MIC after 8 hrs by surface-spread plate method relative to control; format: functional, organism-based
Staphylococcus aureus [9] = assay: Antibacterial activity against methicillin-resistant Staphylococcus aureus DM21595 obtained from wound isolate after 20 to 22 hrs by CLSI broth macro-dilution method; format: functional
Staphylococcus aureus [10] = assay: Antibacterial activity against methicillin-resistant Staphylococcus aureus DM42412 assessed as log reduction in CFU at 0.5 X MIC to 4 X MIC after 8 hrs by surface-spread plate method relative to control; format: functional, organism-based
Staphylococcus aureus [11] = assay: Antibacterial activity against methicillin-resistant Staphylococcus aureus DR42412 obtained from sputum isolate after 20 to 22 hrs by CLSI broth macro-dilution method; format: functional
Staphylococcus aureus [12] = assay: Antibacterial activity against methicillin-resistant Staphylococcus aureus DM09808R obtained from eye isolate after 20 to 22 hrs by CLSI broth macro-dilution method; format: functional
Staphylococcus aureus [13] = assay: Antibacterial activity against methicillin-resistant Staphylococcus aureus ATCC […] after 20 to 22 hrs by CLSI broth macro-dilution method; format: functional
Staphylococcus aureus [14] = assay: Antibacterial activity against methicillin-resistant Staphylococcus aureus DM21595 assessed as log reduction in CFU at 0.5 X MIC to 4 X MIC after 8 hrs by surface-spread plate method relative to control; format: functional, organism-based
Staphylococcus aureus [15] = assay: Antibacterial activity against methicillin-resistant Staphylococcus aureus DM21455 assessed as log reduction in CFU at 0.5 X MIC to 4 X MIC after 8 hrs by surface-spread plate method relative to control; format: functional, organism-based
Staphylococcus aureus [16] = assay: Antibacterial activity against methicillin-resistant Staphylococcus aureus ATCC 700699 assessed as log reduction in CFU at 0.5 X MIC to 4 X MIC after 8 hrs by surface-spread plate method relative to control relative to control; format: functional, organism-based
Staphylococcus aureus [17] = assay: Antimicrobial activity against Staphylococcus aureus assessed as disruption of bacterial membrane at 10 uM by SYTOX green uptake assay; format: functional, organism-based
How it was run: (§1)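 S. aureus DM4001 treated with 10 μM agent and incubated with the membrane-impermeant nucleic-acid dye SYTOX Green. Permeabilization was read as increased fluorescence intensity and confirmed by fluorescence microscopy counting green-stained cells.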

Staphylococcus aureus [18] = assay: Antimicrobial activity against in Staphylococcus aureus assessed as disruption of bacterial membrane at 10 uM by fluorescence microscopy; format: functional, organism-based; how it was run: as §1
Staphylococcus aureus [19] = assay: Antibacterial activity against methicillin-resistant Staphylococcus aureus DM09808R assessed as log reduction in CFU at 0.5 X MIC to 4 X MIC after 24 hrs by surface-spread plate method relative to control; format: functional
[20] = Toxicity against New Zealand White rabbit corneal epithelium assessed as effect on wound closure at 50 ug/ml by Slit lamp photography relative to control; format: tissue-based, Oryctolagus cuniculus, Cornea; settings: in vivo
How it was run: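 A 5 mm corneal epithelial abrasion was made with a sterile trephine and the epithelium removed with a mini blade. Eyes were treated with saline, vancomycin 50 μg/mL, or agent 50 μg/mL. Wound closure was tracked over time from fluorescein-stained photographs of defect size.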

Staphylococcus aureus [21] = assay: Antibacterial activity against methicillin-resistant Staphylococcus aureus DM42412 assessed as log reduction in CFU at 0.5 X MIC to 4 X MIC after 24 hrs by surface-spread plate method relative to control; format: functional
Staphylococcus aureus [22] = assay: Antibacterial activity against methicillin-resistant Staphylococcus aureus DM21595 assessed as log reduction in CFU at 0.5 X MIC to 4 X MIC after 24 hrs by surface-spread plate method relative to control; format: functional
Staphylococcus aureus [23] = assay: Antibacterial activity against methicillin-resistant Staphylococcus aureus ATCC 700699 assessed as log reduction in CFU at 0.5 X MIC to 4 X MIC after 24 hrs by surface-spread plate method relative to control; format: functional
Staphylococcus aureus [24] = assay: Antibacterial activity against methicillin-resistant Staphylococcus aureus DM21455 assessed as log reduction in CFU at 0.5 X MIC to 4 X MIC after 24 hrs by surface-spread plate method relative to control; format: functional

Structure (SMILES) | MIC99 (Staphylococcus aureus [1]) | HC50 at 1 h [2] | MIC99 (Staphylococcus aureus [3]) | Selectivity ratio [4] | logP ([5]; read-out: logP) | Selectivity ratio [6] | pKa [7] | further results
COc1c(O)cc2oc3cc(O)c(CC=C(C)C)c(O)c3c(=O)c2c1CC=C(C)C [MANGOSTIN] | 1.56 µg/mL (≈ 3.8 µM) | 9 µM | 1.56 µg/mL (≈ 3.8 µM) | 5.77 | 6.75 | 5.77 | – | MIC (Pseudomonas aeruginosa): > 200 µg/mL; MIC (Klebsiella pneumoniae): > 200 µg/mL
CCN(CC)CCCCCCOc1cc2oc3cc(OCCCCCCN(CC)CC)c(OC)c(CC=C(C)C)c3c(=O)c2c(O)c1CC=C(C)C | 1.56 µg/mL (≈ 2.16 µM) | 26.5 µM | 1.56 µg/mL (≈ 2.16 µM) | 17 | 8.39 | 17 | 11 | –
CCN(CC)CCCCCOc1cc2oc3cc(OCCCCCN(CC)CC)c(OC)c(CC=C(C)C)c3c(=O)c2c(O)c1CC=C(C)C | 1.56 µg/mL (≈ 2.25 µM) | 14 µM | 0.78 µg/mL (≈ 1.13 µM) | 18 | 7.55 | 9 | 11 | –
CCN(CC)CCCOc1cc2oc3cc(OCCCN(CC)CC)c(OC)c(CC=C(C)C)c3c(=O)c2c(O)c1CC=C(C)C | 0.78 µg/mL (≈ 1.22 µM) | 16.3 µM | 0.39 µg/mL (≈ 0.612 µM) | 41.7 | 6.27 | 20.9 | 11 | –
COc1c(OCCCCN2CCCCC2)cc2oc3cc(OCCCCN4CCCCC4)c(CC=C(C)C)c(O)c3c(=O)c2c1CC=C(C)C | 0.78 µg/mL (≈ 1.13 µM) | 19.3 µM | 1.56 µg/mL (≈ 2.26 µM) | 12.3 | 6.93 | 24.7 | 11.2 | –
COc1c(OCCCCN2CCCC2)cc2oc3cc(OCCCCN4CCCC4)c(CC=C(C)C)c(O)c3c(=O)c2c1CC=C(C)C | 1.56 µg/mL (≈ 2.36 µM) | 25 µM | 1.56 µg/mL (≈ 2.36 µM) | 16 | 6.63 | 16 | 11.3 | –
COc1c(OCCCCn2cncn2)cc2oc3cc(OCCCCn4cncn4)c(CC=C(C)C)c(O)c3c(=O)c2c1CC=C(C)C | > 200 µg/mL | > 200 µM | > 200 µg/mL | – | – | – | 2.2 | logP [5]: 11.08
CCCCCCCCCC(=O)N[C@@H](Cc1c[nH]c2ccccc12)C(=O)N[C@H](CC(N)=O)C(=O)N[C@@H](CC(=O)O)C(=O)N[C@@H]1C(=O)NCC(=O)N[C@@H](CCCN)C(=O)N[C@@H](CC(=O)O)C(=O)N[C@H](C)C(=O)N[C@@H](CC(=O)O)C(=O)NCC(=O)N[C@H](CO)C(=O)N[C@@H]([C@H](C)CC(=O)O)C(=O)N[C@@H](CC(=O)c2ccccc2N)C(=O)O[C@@H]1C | – | – | 0.78 µg/mL (≈ 0.481 µM) | – | – | – | – | Activity (Staphylococcus aureus [8]): inactive; MIC (Staphylococcus aureus [9]): 0.78 µg/mL (≈ 0.481 µM); Activity (Staphylococcus aureus [10]): inactive; MIC (Staphylococcus aureus [11]): 0.195 µg/mL (≈ 0.12 µM); MIC (Staphylococcus aureus [12]): 0.195 µg/mL (≈ 0.12 µM); MIC (Staphylococcus aureus [13]): 0.78 µg/mL (≈ 0.481 µM); Activity (Staphylococcus aureus [14]): inactive; Activity (Staphylococcus aureus [15]): inactive; Activity (Staphylococcus aureus [16]): inactive
COc1c(OCCCCN2CCOCC2)cc2oc3cc(OCCCCN4CCOCC4)c(CC=C(C)C)c(O)c3c(=O)c2c1CC=C(C)C | > 200 µg/mL | > 200 µM | > 200 µg/mL | – | 5.42 | – | 8.36 | –
COc1c(OCCCCBr)cc2oc3cc(OCCCCBr)c(CC=C(C)C)c(O)c3c(=O)c2c1CC=C(C)C | > 200 µg/mL | > 200 µM | > 200 µg/mL | – | – | – | – | Activity (Staphylococcus aureus [17]): inactive; Activity (Staphylococcus aureus [18]): inactive
CN[C@H](CC(C)C)C(=O)N[C@H]1C(=O)N[C@@H](CC(N)=O)C(=O)N[C@H]2C(=O)N[C@H]3C(=O)N[C@H](C(=O)N[C@H](C(=O)O)c4cc(O)cc(O)c4-c4cc3ccc4O)[C@H](O)c3ccc(c(Cl)c3)Oc3cc2cc(c3O[C@@H]2O[C@H](CO)[C@@H](O)[C@H](O)[C@H]2O[C@H]2C[C@](C)(N)[C@H](O)[C@H](C)O2)Oc2ccc(cc2Cl)[C@H]1O [VANCOMYCIN] | – | – | 0.78 µg/mL (≈ 0.538 µM) | – | – | – | – | MIC (Staphylococcus aureus [9]): 0.39 µg/mL (≈ 0.269 µM); FC (Staphylococcus aureus [19]): 3; Activity [20]: Non-toxic; FC (Staphylococcus aureus [21]): 3; MIC (Staphylococcus aureus [11]): 0.78 µg/mL (≈ 0.538 µM); MIC (Staphylococcus aureus [12]): 0.39 µg/mL (≈ 0.269 µM); FC (Staphylococcus aureus [22]): 3; MIC (Staphylococcus aureus [13]): 6.25 µg/mL (≈ 4.31 µM); FC (Staphylococcus aureus [23]): 3; FC (Staphylococcus aureus [24]): 3
COc1c(OCCCCn2cccn2)cc2oc3cc(OCCCCn4cccn4)c(CC=C(C)C)c(O)c3c(=O)c2c1CC=C(C)C | > 200 µg/mL | > 200 µM | > 200 µg/mL | – | – | – | 2.52 | logP [5]: 9.28

From ChEMBL document CHEMBL2331269, “Design and synthesis of amphiphilic xanthone-based, membrane-targeting antimicrobials with improved membrane selectivity” (J Med Chem, 2013)
